Calls of active or inactive are those of the source. The rule behind the calls is not given here.
Assays:
[1] = molecular target: T1, Epidermal growth factor receptor (Homo sapiens, UniProt P00533); experiment: Inhibition of EGFR using GST-Crk as substrate assessed as phosphorylated Crk level after 20 mins by SDS-PAGE analysis
Procedure, shortened: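 Kinase mix was incubated with inhibitor at 0, 0.5, 2.5, 12.5 and 62.5 nM on ice for 10 min, then at 30 °C for 20 min. The reaction was quenched with SDS sample buffer at 100 °C for 4 min. Proteins were run on 10% SDS–PAGE and the dried gel was quantified by phosphorimager.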

[2] = molecular target: T1, Epidermal growth factor receptor; experiment: Inhibition of EGFR-mediated intracellular tyrosine phosphorylation in EGF-stimulated human A431 cells after 2.5 hrs by SDS-PAGE analysis; format: cell-based, A-431
Procedure, shortened: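 A431 cells were grown 2 days in DMEM with 10% FCS at 37 °C, 5% CO₂, then serum-starved 18 h. Inhibitor was added at 0, 10, 50, 250 and 1000 nM for 2.5 h at 37 °C. Cells were stimulated with 100 ng/ml EGF for 5 min and lysed in SDS buffer with 1 mM vanadate. Lysates were run on 10% SDS–PAGE, immunoblotted with anti-phosphotyrosine (pY99, 4G10), detected by ECL, and quantified by densitometry.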

[3] = molecular target: Tyrosine-protein kinase ABL1 (Homo sapiens) (UniProt P00519); experiment: Inhibition of Abl at >[…] nM
Sequence of Tyrosine-protein kinase ABL1 (Homo sapiens) (P00519 whole entry): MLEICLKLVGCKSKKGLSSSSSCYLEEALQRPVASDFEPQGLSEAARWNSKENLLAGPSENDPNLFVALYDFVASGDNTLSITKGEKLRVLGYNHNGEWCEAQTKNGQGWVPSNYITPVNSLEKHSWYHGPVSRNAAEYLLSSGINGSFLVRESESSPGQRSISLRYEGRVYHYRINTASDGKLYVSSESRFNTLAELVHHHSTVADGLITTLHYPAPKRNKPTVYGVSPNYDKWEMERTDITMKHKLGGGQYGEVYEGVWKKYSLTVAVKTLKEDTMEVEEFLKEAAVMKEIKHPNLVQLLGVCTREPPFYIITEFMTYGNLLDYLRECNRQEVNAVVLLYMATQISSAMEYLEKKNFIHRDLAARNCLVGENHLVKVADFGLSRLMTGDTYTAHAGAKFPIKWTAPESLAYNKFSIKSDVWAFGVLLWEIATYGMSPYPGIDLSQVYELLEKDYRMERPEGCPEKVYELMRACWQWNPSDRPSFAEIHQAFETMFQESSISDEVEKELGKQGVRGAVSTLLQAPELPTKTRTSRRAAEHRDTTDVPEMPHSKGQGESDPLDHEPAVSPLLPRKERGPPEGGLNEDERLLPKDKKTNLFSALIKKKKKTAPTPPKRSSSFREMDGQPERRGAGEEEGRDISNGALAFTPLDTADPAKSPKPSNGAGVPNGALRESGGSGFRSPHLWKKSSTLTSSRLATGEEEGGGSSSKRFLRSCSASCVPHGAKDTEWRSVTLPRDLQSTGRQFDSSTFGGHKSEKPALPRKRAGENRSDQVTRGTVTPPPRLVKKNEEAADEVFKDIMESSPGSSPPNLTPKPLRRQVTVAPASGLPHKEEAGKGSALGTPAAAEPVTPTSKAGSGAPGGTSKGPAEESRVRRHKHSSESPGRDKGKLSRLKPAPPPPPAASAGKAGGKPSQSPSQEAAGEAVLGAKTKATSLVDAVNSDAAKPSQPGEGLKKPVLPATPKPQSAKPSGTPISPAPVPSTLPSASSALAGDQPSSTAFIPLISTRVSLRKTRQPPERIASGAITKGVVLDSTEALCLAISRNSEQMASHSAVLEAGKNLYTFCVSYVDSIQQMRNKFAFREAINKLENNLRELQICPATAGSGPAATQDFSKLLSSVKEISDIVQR

[4] = molecular target: Tyrosine-protein kinase ABL2 (Homo sapiens) (UniProt P42684); experiment: Inhibition of Arg at >[…] nM
Sequence of Tyrosine-protein kinase ABL2 (Homo sapiens) (P42684 whole entry): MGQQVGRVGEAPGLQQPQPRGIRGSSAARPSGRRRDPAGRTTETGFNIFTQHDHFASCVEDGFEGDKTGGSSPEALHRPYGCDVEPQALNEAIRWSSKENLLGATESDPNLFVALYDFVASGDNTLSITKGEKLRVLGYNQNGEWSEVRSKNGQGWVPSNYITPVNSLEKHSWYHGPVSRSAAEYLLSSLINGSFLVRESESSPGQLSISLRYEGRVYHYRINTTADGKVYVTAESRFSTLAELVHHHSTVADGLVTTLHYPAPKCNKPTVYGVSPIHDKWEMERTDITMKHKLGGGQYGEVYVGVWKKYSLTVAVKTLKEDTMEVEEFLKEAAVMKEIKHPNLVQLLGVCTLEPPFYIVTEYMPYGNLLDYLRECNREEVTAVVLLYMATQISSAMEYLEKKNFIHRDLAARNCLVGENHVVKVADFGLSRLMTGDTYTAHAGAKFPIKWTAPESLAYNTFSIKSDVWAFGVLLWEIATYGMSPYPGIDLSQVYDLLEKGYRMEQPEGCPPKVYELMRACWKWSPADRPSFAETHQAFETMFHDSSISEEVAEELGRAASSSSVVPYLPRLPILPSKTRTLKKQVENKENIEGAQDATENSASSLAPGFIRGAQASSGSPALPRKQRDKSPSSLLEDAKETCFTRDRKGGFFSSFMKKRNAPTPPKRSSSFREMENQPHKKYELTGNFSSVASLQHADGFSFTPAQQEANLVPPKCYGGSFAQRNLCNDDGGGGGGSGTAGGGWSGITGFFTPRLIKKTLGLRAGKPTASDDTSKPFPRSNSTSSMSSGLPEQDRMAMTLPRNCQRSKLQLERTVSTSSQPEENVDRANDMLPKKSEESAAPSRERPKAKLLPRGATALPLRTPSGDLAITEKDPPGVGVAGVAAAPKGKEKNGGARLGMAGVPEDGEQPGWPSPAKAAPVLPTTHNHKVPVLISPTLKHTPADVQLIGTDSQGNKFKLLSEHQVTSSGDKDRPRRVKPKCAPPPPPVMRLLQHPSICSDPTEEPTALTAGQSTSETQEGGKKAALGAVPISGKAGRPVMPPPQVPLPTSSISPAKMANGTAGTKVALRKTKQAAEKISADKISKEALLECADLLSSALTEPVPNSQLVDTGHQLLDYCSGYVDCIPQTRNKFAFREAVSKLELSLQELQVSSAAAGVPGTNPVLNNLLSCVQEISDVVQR

[5] = molecular target: Proto-oncogene tyrosine-protein kinase Src (Homo sapiens) (UniProt P12931); experiment: Inhibition of c-Src at >1000 nM
Sequence of Proto-oncogene tyrosine-protein kinase Src (Homo sapiens) (P12931 2-536 limits assumed): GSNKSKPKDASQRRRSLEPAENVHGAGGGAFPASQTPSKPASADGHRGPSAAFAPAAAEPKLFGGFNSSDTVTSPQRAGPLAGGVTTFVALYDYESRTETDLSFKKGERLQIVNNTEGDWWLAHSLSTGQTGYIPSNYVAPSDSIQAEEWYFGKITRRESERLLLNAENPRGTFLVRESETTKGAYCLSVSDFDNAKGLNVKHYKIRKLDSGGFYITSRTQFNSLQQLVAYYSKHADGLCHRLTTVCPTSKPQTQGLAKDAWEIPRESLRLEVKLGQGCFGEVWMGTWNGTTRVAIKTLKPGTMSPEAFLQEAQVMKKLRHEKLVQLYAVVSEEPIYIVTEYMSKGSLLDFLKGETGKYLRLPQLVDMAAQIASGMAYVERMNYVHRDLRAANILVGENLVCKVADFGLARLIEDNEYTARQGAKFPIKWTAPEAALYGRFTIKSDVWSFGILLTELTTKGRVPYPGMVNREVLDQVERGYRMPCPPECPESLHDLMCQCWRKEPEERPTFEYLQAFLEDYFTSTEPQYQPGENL

[6] = Oral bioavailability in rat at 35 mg/kg; format: ADME, organism-based; conditions: in vivo
Procedure, shortened: (§1)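 Rats given a single oral dose (35 mg/kg) and a separate single intravenous dose (35 mg/kg). Pharmacokinetic parameters were derived from these two dosings.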

[7] = Cmax in rat at 35 mg/kg, po; format: ADME, organism-based; set-up: dose 35 mg/kg, route oral; conditions: in vivo; procedure, shortened: as §1
Rattus norvegicus = experiment: AUC in rat at 35 mg/kg, po; format: ADME, organism-based, Plasma; set-up: dose 35 mg/kg, route oral; conditions: in vivo; procedure, shortened: as §1
[8] = Half life in rat at 35 mg/kg, po; format: ADME, organism-based; set-up: dose 35 mg/kg, route oral; conditions: in vivo; procedure, shortened: as §1
[9] = Clearance in rat at 35 mg/kg, iv and 35 mg/kg, po; format: ADME, organism-based; conditions: in vivo; procedure, shortened: as §1
[10] = Volume of distribution at steady state in rat at 35 mg/kg, iv and 35 mg/kg, po; format: ADME, organism-based; conditions: in vivo, read-out: Vdss; procedure, shortened: as §1
[11] = Mean residence time in rat at 35 mg/kg, iv and 35 mg/kg, po; format: ADME, organism-based; conditions: in vivo; procedure, shortened: as §1
A-431 = experiment: Antitumor activity against human A431 cells xenografted in mouse assessed as inhibition of tumor growth administered as po qd; format: functional, organism-based
Procedure, shortened: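 Mice carried A431 xenografts. At a tumor volume of about 20 mm³ they were randomized, n = 10/group. Dosing was oral, once daily, at 30, 60 and 120 mg/kg in 0.5% CMC-Na vehicle, for 18–30 days. The positive control was Taxol 30 mg/kg ip once weekly. Tumor size was followed.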

T1 sequence (P00533 whole entry): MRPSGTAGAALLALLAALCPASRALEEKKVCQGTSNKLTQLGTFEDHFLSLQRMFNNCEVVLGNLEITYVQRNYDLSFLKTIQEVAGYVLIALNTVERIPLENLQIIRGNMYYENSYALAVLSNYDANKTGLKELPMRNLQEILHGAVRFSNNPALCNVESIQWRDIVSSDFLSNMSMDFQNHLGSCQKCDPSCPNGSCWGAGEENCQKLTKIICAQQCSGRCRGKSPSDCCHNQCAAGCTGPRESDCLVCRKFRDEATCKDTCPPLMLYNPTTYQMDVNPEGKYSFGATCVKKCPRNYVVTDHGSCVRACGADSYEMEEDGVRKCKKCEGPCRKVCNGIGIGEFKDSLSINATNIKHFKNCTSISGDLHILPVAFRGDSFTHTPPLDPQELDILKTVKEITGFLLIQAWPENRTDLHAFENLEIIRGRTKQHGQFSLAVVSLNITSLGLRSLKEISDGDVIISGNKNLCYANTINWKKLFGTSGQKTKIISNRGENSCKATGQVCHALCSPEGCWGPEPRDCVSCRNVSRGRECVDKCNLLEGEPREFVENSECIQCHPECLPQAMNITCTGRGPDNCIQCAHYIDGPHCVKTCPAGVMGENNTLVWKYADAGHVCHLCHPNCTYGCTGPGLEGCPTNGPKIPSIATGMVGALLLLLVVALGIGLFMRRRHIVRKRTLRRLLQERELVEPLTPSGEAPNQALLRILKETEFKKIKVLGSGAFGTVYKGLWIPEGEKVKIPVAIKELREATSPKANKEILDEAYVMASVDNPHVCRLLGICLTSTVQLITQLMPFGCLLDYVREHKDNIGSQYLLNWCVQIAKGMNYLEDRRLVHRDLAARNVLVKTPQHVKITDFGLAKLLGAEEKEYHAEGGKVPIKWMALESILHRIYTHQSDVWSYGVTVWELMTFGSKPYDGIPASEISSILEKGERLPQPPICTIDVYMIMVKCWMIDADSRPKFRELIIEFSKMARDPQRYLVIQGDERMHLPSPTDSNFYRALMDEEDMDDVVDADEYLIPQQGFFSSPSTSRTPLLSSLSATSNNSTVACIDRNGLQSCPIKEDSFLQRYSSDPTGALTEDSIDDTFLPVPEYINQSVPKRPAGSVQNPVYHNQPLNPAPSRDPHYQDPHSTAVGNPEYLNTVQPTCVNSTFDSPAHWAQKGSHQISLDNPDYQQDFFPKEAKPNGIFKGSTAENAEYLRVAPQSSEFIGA

IC50 [1] [nM] | IC50 [2] [nM] | Structure (SMILES) | other results
8 | > 1000 | Brc1cccc(Nc2ncnc3cc4c(cc23)OCCCSCCCO4)c1 | –
150 | – | Cc1ccc(S(=O)(=O)N2CCOc3cc4ncnc(Nc5cccc(Br)c5)c4cc3OCC2)cc1 | –
55 | – | Brc1cccc(Nc2ncnc3cc4c(cc23)OCCOCCO4)c1 | –
2 | 45 | Fc1ccc(Nc2ncnc3cc4c(cc23)OCCOCCOCCO4)cc1Cl | –
7 | > 1000 | Brc1cccc(Nc2ncnc3cc4c(cc23)OCCSCCO4)c1 | –
5 | 50 | Brc1cccc(Nc2ncnc3cc4c(cc23)OCCOCCOCCO4)c1 | –
85 | – | Brc1cccc(Nc2ncnc3cc4c(cc23)OCCCO4)c1 | –
120 | – | Brc1cccc(Nc2ncnc3cc4c(cc23)Oc2ccccc2O4)c1 | –
5 | 50 | Brc1cccc(Nc2ncnc3cc4c(cc23)OCCOCOCOCCO4)c1 | –
2 | 55 | Clc1cccc(Nc2ncnc3cc4c(cc23)OCCOCCOCCO4)c1 | –

Structure (SMILES) | IC50 [1] [nM] | IC50 [2] [nM] | other results
C#Cc1cccc(Nc2ncnc3cc4c(cc23)OCCOCCOCCO4)c1 [ICOTINIB] | 2 | 45 | inhibition [3]: inactive; inhibition [4]: inactive; inhibition [5]: inactive; bioavailability [6]: 52%; Cmax [7]: 6120 ng/mL; AUC (Rattus norvegicus): 49.4 µg/mL; half-life [8]: 2.8 h; clearance [9]: 21 mL/min/kg; Vd [10]: 3.9 L/kg; MRT [11]: 6.9 h; inhibition (A-431): Dose-dependent effect
